Sampled rows, rich in hits. Any-hit rate of the full collection: about 4.7%.
MC4R antagonist – human MC4R antagonism in cAMP assay | P32245 | AID 540295 | MC4R-expressing cells, MTII-stimulated cAMP, LANCE TR-FRET | hit rate 0.48% among 360,000 | inhibition, % at 6.5 µM;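 active = inhibition above its plate's cutoff, the mean of tested wells on that plate plus 3 SD, cut at about 29% in these data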;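 note: 0% = Melanotan II alone and 100% = Melanotan II plus saturating MCL0020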
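Assay system: U2OS-MC4R stable cell line; Also added: Melanotan II; Technique: Eu-cAMP/anti-cAMP TR-FRET, emission 671 nm; Times: 30-min compound, 1-h challenge, 1-h detection, room temperature.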
FXN GAA850 act – increases GAA850 frataxin promoter reporter activity. HEK293 lucGAA850 FXN promoter luciferase reporter, 24 h; percent of 10 µM SAHA response. activation, % at 6 µM. hit rate 0.56% among 360,000. AID 540364;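 active = activation above the average of all compounds screened plus 3 SD, cutoff fixed separately per campaign, cut at about 7.5% in these data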;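 note: 0% = DMSO wells and 100% = 10 µM SAHA wells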
MC4R barr agon – agonists of human melanocortin 4 receptor (MC4R) beta-arrestin | activation, % at 8.9 µM | U2OS MC4R beta-arrestin complementation, luminescence; percent of melanotan II response, DMSO zero | P32245 | hit rate 0.98% among 360,000 | AID 540308;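 active = activation above a per-plate cutoff, the mean activation of sample wells on that plate plus 3 SD, cut at about 8% in these data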
m5-HT2A agonist – agonists of mouse serotonin 5-HT2A receptor (HTR2A). activation, % at 7.6 µM. CHO-K1 mHTR2A beta-arrestin complementation, luminescence; percent of 30 µM serotonin response. hit rate 0.66% among 360,000. P35363;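 active = activation above a run cutoff, the mean activation of all tested compounds plus 3 SD, cut at about 14% in these data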;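 note: 0% = plate median of compound wells and 100% = 30 µM serotonin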
Target sequence (P35363 whole entry, looked up): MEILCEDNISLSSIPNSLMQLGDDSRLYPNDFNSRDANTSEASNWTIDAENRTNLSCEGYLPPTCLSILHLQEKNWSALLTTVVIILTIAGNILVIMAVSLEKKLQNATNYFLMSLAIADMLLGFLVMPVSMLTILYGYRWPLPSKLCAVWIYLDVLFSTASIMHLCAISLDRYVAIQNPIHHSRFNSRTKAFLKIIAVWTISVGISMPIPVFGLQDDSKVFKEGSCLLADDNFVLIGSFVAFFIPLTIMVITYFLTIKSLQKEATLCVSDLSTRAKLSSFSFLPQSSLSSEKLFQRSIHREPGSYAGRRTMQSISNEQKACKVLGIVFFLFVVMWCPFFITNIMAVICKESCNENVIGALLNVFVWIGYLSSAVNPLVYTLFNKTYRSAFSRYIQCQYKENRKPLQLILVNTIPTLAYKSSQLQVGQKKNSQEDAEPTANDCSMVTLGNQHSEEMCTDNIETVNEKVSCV
AHR act – activates the human aryl hydrocarbon receptor; P35869; AHR-responsive luciferase reporter cells, luminescence; activation, % at 5 µM; hit rate 2.5% among 320,000; in the data active = activation above about 47%;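 note: 0% = vehicle wells and 100% = reference agonist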
MOR ag counter – counter-screen for mouse HTR2A agonists: human mu opioid receptor agonists; shares compounds with m5-HT2A agonist; U2OS OPRM1 beta-arrestin PathHunter, luminescence; DMSO 0%, DAMGO 9.3 µM 100%; activation, % at 9.3 µM; hit rate 5.3% among 2,300; AID 624380;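 active = mean activation above the mean of DMSO-only wells plus 3 SD, cut at about 0.5% in these data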
HTR2A ag conf – mouse HTR2A agonism confirmed; shares compounds with m5-HT2A agonist; hit rate 19% among 2,300; CHO-K1 PathHunter beta-arrestin recruitment, luminescence; DMSO 0%, 30 µM serotonin 100%; activation, % at 7.6 µM; AID 624381;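 active = mean activation across triplicates above the hit threshold derived in the original primary screen, cut at about 15% in these data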
* = called active by the depositor; nt = no result shown.

SMILES	MC4R antagonist	FXN GAA850 act	MC4R barr agon	m5-HT2A agonist	AHR act	MOR ag counter	HTR2A ag conf
COCCNC(=O)C1(C)CCCN(C(=O)COc2ccccc2)C1 (stereo not drawn)	8	1	1	2	nt	nt	nt
C[C@H](NC(=O)c1[nH]cnc1C(=O)Nc1ccc(CNC(=O)OC(C)(C)C)cc1)C(=O)OC(C)(C)C	23	-1	4	19*	6	0	2
COC(=O)[C@@]1(C)[C@H]2C(=O)N(C)C(=O)[C@H]2[C@H]2CN=C(SCc3ccccc3)N21	5	-2	2	17*	nt	-1	-4
Cc1ccc(NC(=O)c2ccc([N+](=O)[O-])s2)cc1S(=O)(=O)N1CCOCC1	9	-1	-2	-7	-3	nt	nt
CC1(C)COC(Cc2ccccc2)=N1	12	-1	-1	-3	nt	nt	nt
Cc1ccc(-c2nc3c4ccccc4ccn3c2CN2CCCCC2)cc1	-8	5	1	-8	31	nt	nt
Cc1cn(CCOc2ccc(Cl)cc2)c(=O)[nH]c1=O	-1	-1	2	17*	-3	-1	-4
O=C(c1ccco1)N1CCN(Cc2ccccc2Br)CC1	28	0	0	16*	-1	-1	64*
O=C(CSc1nncn1-c1ccccc1F)NC1CC1	11	1	-1	2	0	nt	nt
O=C(COC(=O)C1CC1)Nc1ccc(Cl)cn1	5	1	-1	1	9	nt	nt
CC1C(=O)OC2C1CCC1(C)C3(C)C(=O)C=CC213 (stereo not drawn)	10	1	0	13	nt	nt	nt
COc1ccc(C2Nc3ccccc3NC3=C2C(=O)CC(C)(C)C3)cc1OC (stereo not drawn)	-1	1	0	17*	1	0.7*	8
CCCCCCCCN1C(=O)[C@H](CC(=O)N2CCN(C(=O)C3CC3)CC2)C[C@@]2(C(=O)OCC)CCCC=C12	nt	nt	nt	-3	nt	nt	nt
Cc1noc(C)c1CN1C(=O)c2ccccc2C1=O	1	0	-1	1	-5	nt	nt
CC(C)Cc1nnc(NC(=O)c2cc(-c3ccncc3)nc3ccccc23)s1	20	2	0	15*	8	0	5
CCOC(=O)c1ccc(NC(=O)CCc2nnc3ccc(N4CCCC4)nn23)cc1	-4	0	-3	24*	1	-1	-3
COc1ccc(S(=O)(=O)NC(C)C(=O)NCc2cccnc2)cc1C (stereo not drawn)	3	0	1	15*	-1	0	-1
CCCc1cnc(N2CCN(C(=S)NC)CC2)nc1	-6	4	0	17*	-3	-1	1
CCc1ccc(NC(=O)CSc2nc3nc(C)cc(C)n3n2)cc1	-7	1	-1	18*	28	0	-2
CC1(C(=O)NCc2cccc3ccccc23)CCN1Cc1cccc2c1OCO2 (stereo not drawn)	-13	2	-1	-5	nt	nt	nt
C/C(=N/NC(=O)CNC(=O)CCc1ccccc1)c1ccc(Cl)cc1	-4	2	-2	7	1	nt	nt
COc1cc2sc3cc(NCc4ccc5c(c4)OCO5)ccc3c(=O)c2cc1OC	-8	6	-1	1	7	nt	nt
COc1ccc2c(CN3CCN(c4ccc(Cl)c(Cl)c4)CC3)cc(=O)oc2c1	nt	nt	nt	12	nt	nt	nt
CCOC(=O)C1(C)CCN1C(=O)c1ccc(SC(F)(F)F)cc1 (stereo not drawn)	9	0	-2	16*	nt	-1	-6
Cn1c(=O)n(C)c2cc(/C=C3/SC(=O)N(CC(=O)N4CCOCC4)C3=O)ccc21	-11	2	0	17*	-2	-1	-1
SMILES	MC4R antagonist	FXN GAA850 act	MC4R barr agon	m5-HT2A agonist	AHR act	MOR ag counter	HTR2A ag conf
COC(=O)c1cc2ccsc2n1CC(=O)Nc1cc(Cl)ccc1OC	-4	-4	-2	19*	25	-1	-4
O=C(NCCO)/C(=C\c1cccs1)NC(=O)c1cccs1	-2	0	1	24*	3	0	-2
CCCCCCCCN1C(=O)[C@H](CC(=O)N2CCN(C(=O)c3ccco3)CC2)C[C@@]2(C(=O)OC)CCCCC=C12	nt	nt	nt	-1	nt	nt	nt
On1c(-c2ccccc2)nc2ccccc21	8	1	2	0	7	nt	nt
CCCc1ccc(-c2ccc(-c3noc(-c4ccncc4)n3)cc2)nc1	14	-1	0	5	0	nt	nt
CCCCn1nnnc1C(c1cccc2ccccc12)N1CCN(C/C=C/c2ccccc2)CC1 (stereo not drawn)	nt	nt	nt	-6	nt	nt	nt
Cc1ccc(S(=O)(=O)N2[C@H](CC(=O)c3cccc4ccccc34)OC[C@@H]2C)cc1	nt	nt	nt	4	nt	nt	nt
Clc1ccc2nc(-c3ccccc3)c(CC3CCCCC3)n2c1	nt	nt	nt	-1	nt	nt	nt
Cc1cccc(S(=O)(=O)NC(=O)C2(C)CCN2C(=O)Cc2ccc(C(C)(C)C)cc2)c1 (stereo not drawn)	12	0	-3	-5	nt	nt	nt
CC(C)CNC(=O)c1ccccc1N(Cc1ccccc1)S(C)(=O)=O	2	0	-1	0	-1	nt	nt
CN1C(C(=O)NCc2cccc(C(F)(F)F)c2)CC2Cn3c(nc4cc(Cl)c(Cl)cc43)C21 (stereo not drawn)	3	-1	0	20*	2	0	-5
COC(=O)[C@H]1C[C@H](O)CN1S(=O)(=O)c1ccc(Br)cc1F	3	0	0	-1	nt	nt	nt
CCOc1ccc(CN2CCN(C(=O)c3ccco3)CC2)cc1	2	3	-1	24*	-2	0	130*
O=C(COC(=O)C12CC3CC(CC(C3)C1)C2)NNC(=O)c1ccccc1	13	0	0	7	0	nt	nt
O=S1(=O)C=C[C@@H](COCc2ccccc2)N1Cc1ccc(Br)cc1	nt	nt	nt	0	nt	nt	nt
CC(=O)NCCNC(=O)c1ccc(Cn2c(=O)[nH]c3ccsc3c2=O)cc1	21	0	1	5	nt	nt	nt
CSc1ccc(/C=C/C(=O)OCC(=O)N2CCN(S(=O)(=O)c3ccc(C)cc3C)CC2)cc1	-1	2	-2	24*	-1	0	-2
CCN(CC)S(=O)(=O)c1cccc(NC(=O)CN2C(=O)c3ccc([N+](=O)[O-])cc3C2=O)c1	3	1	0	18*	3	0	-1
O=C1NC[C@@H](c2ccccc2)OC(=O)[C@@H](Cc2ccc(F)cc2)CC/C=C/C[C@@H]1CC(=O)N(CCO)Cc1ccccc1	5	-3	-2	-18	1	nt	nt
